Assay results as given in ChEMBL document CHEMBL1148129, “Reversal of multidrug resistance by tropane alkaloids from the stems of Erythroxylum rotundifolium” (2002).
Values after ≈ are worked out from the molar mass of the structure shown. Active and inactive are the calls of the source. The calls are words filed in the database; no cut-off is given here.

Columns and labels:
[1] = Cytotoxicity against human BC1 cells; type: functional; details: read-out: ED50 (the source's name)
Lu1 = assay: Cytotoxicity against human Lu1 cells; type: functional; details: read-out: ED50 (the source's name)
KB = assay: Cytotoxicity against human KB cells; type: functional; details: read-out: ED50 (the source's name)
In short: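 Parental (drug-sensitive) KB oral epidermoid carcinoma cells were exposed to test compound without vinblastine. Cytotoxicity is reported as ED50 in µg/mL.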

[2] = Cytotoxicity against human KBV1 cells in presence of vinblastine; type: functional; details: KB-V1, read-out: ED50 (the source's name)
In short: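 Multidrug-resistant oral epidermoid carcinoma KB-V1 cells were incubated with test compound in the presence of vinblastine at 1.0 µg/mL. Cytotoxicity is reported as ED50 in µg/mL.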

[3] = Cytotoxicity against human KBV1 cells in absence of vinblastine; type: functional; details: KB-V1, read-out: ED50 (the source's name)
In short: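 Multidrug-resistant oral epidermoid carcinoma KB-V1 cells were incubated with test compound alone, with no vinblastine added. Cytotoxicity is reported as ED50 in µg/mL.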

Col2 = assay: Cytotoxicity against human Col2 cells; type: functional; details: read-out: ED50 (the source's name)
LNCaP = assay: Cytotoxicity against human LNCAP cells; type: functional; details: read-out: ED50 (the source's name)
ASK = assay: Cytotoxicity against human ASK cells at 20 ug/mL; type: functional, cell-based

SMILES: CN1C2C[C@H](O)CC1[C@@H](OC(=O)c1ccccc1)C2 (some centres not stated)
- EC50 [1]: > 20 µg/mL
- EC50 (Lu1): > 20 µg/mL
- EC50 (KB): > 20 µg/mL
- EC50 [2]: > 20 µg/mL
- EC50 [3]: > 20 µg/mL

SMILES: COc1cc(/C=C/C(=O)O[C@H]2C[C@H]3C[C@H](OC(=O)c4ccccc4)[C@@H](C2)N3C)cc(OC)c1OC
- EC50 [1]: 15.3 µg/mL (≈ 31.8 µM)
- EC50 (Lu1): > 20 µg/mL
- EC50 (Col2): 5.1 µg/mL (≈ 10.6 µM)
- EC50 (KB): 10.3 µg/mL (≈ 21.4 µM)
- EC50 [2]: 0.2 µg/mL
- EC50 [3]: 3.6 µg/mL (≈ 7.48 µM)
- EC50 (LNCaP): 10 µg/mL (≈ 20.8 µM)
- Activity (ASK): inactive

SMILES: COc1cc(/C=C/C(=O)O[C@@H]2C[C@@H]3[C@@H](OC(=O)c4ccccc4)[C@@H](OC(C)=O)[C@H](C2)N3C)cc(OC)c1OC
- EC50 [1]: 14.6 µg/mL (≈ 27.1 µM)
- EC50 (Lu1): > 20 µg/mL
- EC50 (Col2): > 20 µg/mL
- EC50 (KB): 14.8 µg/mL (≈ 27.4 µM)
- EC50 [2]: 1.1 µg/mL
- EC50 [3]: 13.2 µg/mL (≈ 24.5 µM)
- EC50 (LNCaP): 14.9 µg/mL (≈ 27.6 µM)
- Activity (ASK): inactive

SMILES: COc1cc(/C=C\C(=O)O[C@H]2C[C@H]3C[C@H](OC(=O)c4ccccc4)[C@@H](C2)N3C)cc(OC)c1OC
- EC50 [1]: > 20 µg/mL
- EC50 (Lu1): > 20 µg/mL
- EC50 (KB): > 20 µg/mL
- EC50 [2]: 0.3 µg/mL
- EC50 [3]: 3.5 µg/mL (≈ 7.27 µM)

SMILES: COc1cc(/C=C/C(=O)O[C@@H]2C[C@@H]3[C@@H](OC(=O)c4ccccc4)[C@@H](O)[C@H](C2)N3C)cc(OC)c1OC
- EC50 [1]: > 20 µg/mL
- EC50 (Lu1): > 20 µg/mL
- EC50 (Col2): > 20 µg/mL
- EC50 (KB): > 20 µg/mL
- EC50 [2]: 0.3 µg/mL
- EC50 [3]: 2.6 µg/mL (≈ 5.23 µM)
- EC50 (LNCaP): 6.7 µg/mL (≈ 13.5 µM)
- Activity (ASK): inactive

SMILES: COc1cc(/C=C/C(=O)O[C@@H]2C[C@@H]3[C@@H](OC(=O)c4cc(OC)c(OC)c(OC)c4)[C@@H](O)[C@H](C2)N3C)cc(OC)c1OC
- EC50 [1]: 6.1 µg/mL (≈ 10.4 µM)
- EC50 (Lu1): 14.6 µg/mL (≈ 24.8 µM)
- EC50 (Col2): 10.4 µg/mL (≈ 17.7 µM)
- EC50 (KB): 12.6 µg/mL (≈ 21.4 µM)
- EC50 [2]: 6.6 µg/mL
- EC50 [3]: 20 µg/mL (≈ 34 µM)
- EC50 (LNCaP): 15 µg/mL (≈ 25.5 µM)
- Activity (ASK): inactive
